Reference: ChEMBL document CHEMBL5321283, “Structure-Activity Relationships of the Antimicrobial Peptide Natural Product Apidaecin” (J Med Chem, 2023)
Values after ≈ are worked out from the molar mass of the structure shown. Active and inactive are the calls of the source. No cut-off for these calls is given here. *1 amine or outer side, *2 acyl side, *3 side chain or, on linkers, in order; H or OH if unused. Where a SMILES comes first, the peptide text is derived from it. [ ]: non-standard residue; d: D form. The star is where a group is joined. Orn(α-tetramethylguanidino) = CN(C)C(=N[C@@H](CCCN)C(=O)*)N(C)C; X1 = N=C(N)NCCC[C@H](NC(=S)[C@@H]1CCCN1[*:1])C(=O)[*:2]; X3 = O=C([C@@H]1CCCN1C(=S)[C@@H]1CCCN1[*:1])[*:2]; Phe(4-F) = N[C@@H](Cc1ccc(F)cc1)C(=O)O; 2Nal = N[C@@H](Cc1ccc2ccccc2c1)C(=O)O; Hyp = O=C(O)[C@@H]1C[C@@H](O)CN1; Cha = N[C@@H](CC1CCCCC1)C(=O)O; NMeL = CN[C@@H](CC(C)C)C(=O)O

How the values were obtained:
Escherichia coli [1] = experiment: Antibacterial activity against Escherichia coli BL21 harboring RF2 (R262C) mutant assessed as bacterial growth inhibition by broth microdilution assay; format: functional
Escherichia coli [2] = experiment: Induction of stop-codon readthrough in Escherichia coli BL21 carrying pRXG (UGA) reporter incubated for 18 hrs by imaging analysis; format: functional
Outline: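 Lawn spread on M9 agar with 0.2 mM IPTG and kanamycin, then dried. 2 μL drops of 0.2 mM peptide applied; 1 μL chloramphenicol (1 mg/mL) as negative control. ~18 h, 37 °C; RFP (Cy3) and GFP (Cy2) imaged.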

[3] = Stability in human plasma assessed as parent compound remaining measured after 2 hrs; format: ADME, cell-free; conditions: read-out: Stability
Escherichia coli [4] = experiment: Antibacterial activity against Escherichia coli BL21 harboring sbmA mutant assessed as bacterial growth inhibition by broth microdilution assay; format: functional
Escherichia coli [5] = experiment: Antibacterial activity against Escherichia coli BL21 assessed as bacterial growth inhibition by broth microdilution assay; format: functional
Escherichia coli [6] = experiment: Potency index, ratio of Api-137 MIC to test compound MIC for antibacterial activity against Escherichia coli BL21 assessed as bacterial growth inhibition by broth microdilution assay; format: functional

Row | SMILES | MIC (Escherichia coli [1]) [µM] | Activity (Escherichia coli [2]) | remaining at 2 h [3] [%] | MIC (Escherichia coli [4]) [µM] | MIC (Escherichia coli [5]) [µM] | Ratio (Escherichia coli [6])
1 | CC[C@H](C)[C@H](NC(=O)[C@H](Cc1ccc(O)cc1)NC(=O)[C@@H](NC(=O)[C@@H]1CCCN1C(=O)[C@H](CCCNC(=N)N)NC(=O)[C@H](CC(N)=O)NC(=O)[C@H](CC(N)=O)NC(=O)[C@H](CCCN)N=C(N(C)C)N(C)C)C(C)C)C(=O)N1CCC[C@H]1C(=O)N[C@@H](CCCNC(=N)N)C(=O)N1CCC[C@H]1C(=O)N[C@@H](CCCNC(=N)N)C(=O)N1CCC[C@H]1C(=O)N1CCC[C@H]1C(=O)N[C@@H](Cc1c[nH]cn1)C(=O)N1CCC[C@H]1C(=O)N[C@@H](CCCNC(=N)N)C(=O)N(C)[C@@H](CC(C)C)C(=O)O ({Orn(α-tetramethylguanidino)}-NNRPVYIPRPRPPHPR[NMeL]-OH) | > 25 | Active | ~80 | > 25 | – | –
2 | CC[C@H](C)[C@H](NC(=O)[C@H](Cc1ccc(O)cc1)NC(=O)[C@@H](NC(=O)[C@@H]1CCCN1C(=O)[C@H](CCCNC(=N)N)NC(=O)[C@H](CC(N)=O)NC(=O)[C@H](CC(N)=O)NC(=O)[C@H](CCCN)N=C(N(C)C)N(C)C)C(C)C)C(=O)N1CCC[C@H]1C(=O)N[C@@H](CCCNC(=N)N)C(=O)N1CCC[C@H]1C(=O)N[C@@H](CCCNC(=N)N)C(=O)N1CCC[C@H]1C(=O)N1CCC[C@H]1C(=O)N[C@@H](Cc1c[nH]c2ccccc12)C(=O)N1CCC[C@H]1C(=O)N[C@@H](CCCNC(=N)N)C(=O)N[C@@H](CC(C)C)C(=O)O ({Orn(α-tetramethylguanidino)}-NNRPVYIPRPRPPWPRL-OH) | – | – | – | – | 1.2 (≈ 2.81 µg/mL) | 8
3 | CC[C@H](C)[C@H](NC(=O)[C@H](Cc1ccc(O)cc1)NC(=O)[C@@H](NC(=O)[C@@H]1CCCN1C(=O)[C@H](CCCNC(=N)N)NC(=O)[C@H](CC(N)=O)NC(=O)[C@H](CC(N)=O)NC(=O)[C@H](CCCN)N=C(N(C)C)N(C)C)C(C)C)C(=O)N1CCC[C@H]1C(=O)N[C@@H](CCCNC(=N)N)C(=O)N1CCC[C@H]1C(=O)N[C@@H](CCCNC(=N)N)C(=O)N1CCC[C@H]1C(=O)N1CCC[C@H]1C(=O)N[C@@H](Cc1ccc2ccccc2c1)C(=O)N1CCC[C@H]1C(=O)N[C@@H](CCCNC(=N)N)C(=O)N[C@@H](CC(C)C)C(=O)O ({Orn(α-tetramethylguanidino)}-NNRPVYIPRPRPP[2Nal]PRL-OH) | – | – | – | – | 10 (≈ 23.5 µg/mL) | 63
4 | CC[C@H](C)[C@H](NC(=O)[C@H](Cc1ccc(O)cc1)NC(=O)[C@@H](NC(=O)[C@@H]1CCCN1C(=O)[C@H](CCCNC(=N)N)NC(=O)[C@H](CC(N)=O)NC(=O)[C@H](CC(N)=O)NC(=O)[C@H](CCCN)N=C(N(C)C)N(C)C)C(C)C)C(=O)N1CCC[C@H]1C(=O)N[C@@H](CCCNC(=N)N)C(=O)N1CCC[C@H]1C(=O)N[C@@H](CCCNC(=N)N)C(=O)N1CCC[C@H]1C(=O)N1CCC[C@H]1C(=O)N[C@@H](CC1CCCCC1)C(=O)N1CCC[C@H]1C(=O)N[C@@H](CCCNC(=N)N)C(=O)N[C@@H](CC(C)C)C(=O)O ({Orn(α-tetramethylguanidino)}-NNRPVYIPRPRPP[Cha]PRL-OH) | – | – | – | – | 5 (≈ 11.5 µg/mL) | 32
5 | CC[C@H](C)[C@H](NC(=O)[C@H](Cc1ccc(O)cc1)NC(=O)[C@@H](NC(=O)[C@@H]1CCCN1C(=O)[C@H](CCCNC(=N)N)NC(=O)[C@H](CC(N)=O)NC(=O)[C@H](CC(N)=O)NC(=O)[C@H](CCCN)N=C(N(C)C)N(C)C)C(C)C)C(=O)N1CCC[C@H]1C(=O)N[C@@H](CCCNC(=N)N)C(=O)N1CCC[C@H]1C(=O)N[C@@H](CCCNC(=N)N)C(=O)N1CCC[C@H]1C(=O)N1C[C@H](O)C[C@H]1C(=O)N[C@@H](Cc1c[nH]cn1)C(=O)N1CCC[C@H]1C(=O)N[C@@H](CCCNC(=N)N)C(=O)N[C@@H](CC(C)C)C(=O)O ({Orn(α-tetramethylguanidino)}-NNRPVYIPRPRP[Hyp]HPRL-OH) | – | – | – | – | 0.6 (≈ 1.38 µg/mL) | 2
6 | CC[C@H](C)[C@H](NC(=O)[C@H](Cc1ccc(O)cc1)NC(=O)[C@@H](NC(=O)[C@@H]1CCCN1C(=O)[C@H](CCCNC(=N)N)NC(=O)[C@H](CC(N)=O)NC(=O)[C@H](CC(N)=O)NC(=O)[C@H](CCCN)N=C(N(C)C)N(C)C)C(C)C)C(=O)N1CCC[C@H]1C(=O)N[C@@H](CCCNC(=N)N)C(=O)N1CCC[C@H]1C(=O)N[C@@H](CCCNC(=N)N)C(=O)N1C[C@H](O)C[C@H]1C(=O)N1CCC[C@H]1C(=O)N[C@@H](Cc1c[nH]cn1)C(=O)N1CCC[C@H]1C(=O)N[C@@H](CCCNC(=N)N)C(=O)N[C@@H](CC(C)C)C(=O)O ({Orn(α-tetramethylguanidino)}-NNRPVYIPRPR[Hyp]PHPRL-OH) | – | – | – | – | 0.16 (≈ 0.369 µg/mL) | 2
7 | CC[C@H](C)[C@H](NC(=O)[C@H](Cc1ccc(O)cc1)NC(=O)[C@@H](NC(=O)[C@@H]1CCCN1C(=O)[C@H](CCCNC(=N)N)NC(=O)[C@H](CC(N)=O)NC(=O)[C@H](CC(N)=O)NC(=O)[C@H](CCCN)N=C(N(C)C)N(C)C)C(C)C)C(=O)N1CCC[C@H]1C(=O)N[C@@H](CCCNC(=N)N)C(=O)N1CCC[C@H]1C(=O)N[C@@H](CCCNC(=N)N)C(=O)N1CCC[C@H]1C(=S)N1CCC[C@H]1C(=O)N[C@@H](Cc1c[nH]cn1)C(=O)N1CCC[C@H]1C(=O)N[C@@H](CCCNC(=N)N)C(=O)N[C@@H](CC(C)C)C(=O)O ({Orn(α-tetramethylguanidino)}-NNRPVYIPRPR[X3]HPRL-OH) | – | – | – | – | 0.62 (≈ 1.43 µg/mL) | 4
8 | CC[C@H](C)[C@H](NC(=O)[C@H](Cc1ccc(O)cc1)NC(=O)[C@@H](NC(=O)[C@@H]1CCCN1C(=O)[C@H](CCCNC(=N)N)NC(=O)[C@H](CC(N)=O)NC(=O)[C@H](CC(N)=O)NC(=O)[C@H](CCCN)N=C(N(C)C)N(C)C)C(C)C)C(=O)N1CCC[C@H]1C(=O)N[C@@H](CCCNC(=N)N)C(=O)N1C[C@H](O)C[C@H]1C(=O)N[C@@H](CCCNC(=N)N)C(=O)N1CCC[C@H]1C(=O)N1CCC[C@H]1C(=O)N[C@@H](Cc1c[nH]cn1)C(=O)N1CCC[C@H]1C(=O)N[C@@H](CCCNC(=N)N)C(=O)N[C@@H](CC(C)C)C(=O)O ({Orn(α-tetramethylguanidino)}-NNRPVYIPR[Hyp]RPPHPRL-OH) | – | – | – | – | 1.2 (≈ 2.77 µg/mL) | 4
9 | CC[C@H](C)[C@H](NC(=O)[C@H](Cc1ccc(O)cc1)NC(=O)[C@@H](NC(=O)[C@@H]1CCCN1C(=O)[C@H](CCCNC(=N)N)NC(=O)[C@H](CC(N)=O)NC(=O)[C@H](CC(N)=O)NC(=O)[C@H](CCCN)N=C(N(C)C)N(C)C)C(C)C)C(=O)N1CCC[C@H]1C(=O)N[C@@H](CCCNC(=N)N)C(=O)N1CCC[C@H]1C(=S)N[C@@H](CCCNC(=N)N)C(=O)N1CCC[C@H]1C(=O)N1CCC[C@H]1C(=O)N[C@@H](Cc1c[nH]cn1)C(=O)N1CCC[C@H]1C(=O)N[C@@H](CCCNC(=N)N)C(=O)N[C@@H](CC(C)C)C(=O)O ({Orn(α-tetramethylguanidino)}-NNRPVYIPR[X1]PPHPRL-OH) | – | – | – | – | 0.62 (≈ 1.43 µg/mL) | 4
10 | CC[C@H](C)[C@H](NC(=O)[C@H](Cc1ccc(O)cc1)NC(=O)[C@@H](NC(=O)[C@@H]1CCCN1C(=O)[C@H](CCCNC(=N)N)NC(=O)[C@H](CC(N)=O)NC(=O)[C@H](CC(N)=O)NC(=O)[C@H](CCCN)N=C(N(C)C)N(C)C)C(C)C)C(=O)N1C[C@H](O)C[C@H]1C(=O)N[C@@H](CCCNC(=N)N)C(=O)N1CCC[C@H]1C(=O)N[C@@H](CCCNC(=N)N)C(=O)N1CCC[C@H]1C(=O)N1CCC[C@H]1C(=O)N[C@@H](Cc1c[nH]cn1)C(=O)N1CCC[C@H]1C(=O)N[C@@H](CCCNC(=N)N)C(=O)N[C@@H](CC(C)C)C(=O)O ({Orn(α-tetramethylguanidino)}-NNRPVYI[Hyp]RPRPPHPRL-OH) | – | – | – | – | 0.08 (≈ 0.185 µg/mL) | 1
11 | CC[C@H](C)[C@H](NC(=O)[C@H](CC1CCCCC1)NC(=O)[C@@H](NC(=O)[C@@H]1CCCN1C(=O)[C@H](CCCNC(=N)N)NC(=O)[C@H](CC(N)=O)NC(=O)[C@H](CC(N)=O)NC(=O)[C@H](CCCN)N=C(N(C)C)N(C)C)C(C)C)C(=O)N1CCC[C@H]1C(=O)N[C@@H](CCCNC(=N)N)C(=O)N1CCC[C@H]1C(=O)N[C@@H](CCCNC(=N)N)C(=O)N1CCC[C@H]1C(=O)N1CCC[C@H]1C(=O)N[C@@H](Cc1c[nH]cn1)C(=O)N1CCC[C@H]1C(=O)N[C@@H](CCCNC(=N)N)C(=O)N[C@@H](CC(C)C)C(=O)O ({Orn(α-tetramethylguanidino)}-NNRPV[Cha]IPRPRPPHPRL-OH) | – | – | – | – | 0.75 (≈ 1.71 µg/mL) | 2
12 | CC[C@H](C)[C@H](NC(=O)[C@H](Cc1ccc(F)cc1)NC(=O)[C@@H](NC(=O)[C@@H]1CCCN1C(=O)[C@H](CCCNC(=N)N)NC(=O)[C@H](CC(N)=O)NC(=O)[C@H](CC(N)=O)NC(=O)[C@H](CCCN)N=C(N(C)C)N(C)C)C(C)C)C(=O)N1CCC[C@H]1C(=O)N[C@@H](CCCNC(=N)N)C(=O)N1CCC[C@H]1C(=O)N[C@@H](CCCNC(=N)N)C(=O)N1CCC[C@H]1C(=O)N1CCC[C@H]1C(=O)N[C@@H](Cc1c[nH]cn1)C(=O)N1CCC[C@H]1C(=O)N[C@@H](CCCNC(=N)N)C(=O)N[C@@H](CC(C)C)C(=O)O ({Orn(α-tetramethylguanidino)}-NNRPV[Phe(4-F)]IPRPRPPHPRL-OH) | – | – | – | – | 0.35 (≈ 0.803 µg/mL) | 1
13 | CC[C@H](C)[C@H](NC(=O)[C@H](Cc1ccc(O)cc1)NC(=O)[C@@H](NC(=O)[C@@H]1C[C@@H](O)CN1C(=O)[C@H](CCCNC(=N)N)NC(=O)[C@H](CC(N)=O)NC(=O)[C@H](CC(N)=O)NC(=O)[C@H](CCCN)N=C(N(C)C)N(C)C)C(C)C)C(=O)N1CCC[C@H]1C(=O)N[C@@H](CCCNC(=N)N)C(=O)N1CCC[C@H]1C(=O)N[C@@H](CCCNC(=N)N)C(=O)N1CCC[C@H]1C(=O)N1CCC[C@H]1C(=O)N[C@@H](Cc1c[nH]cn1)C(=O)N1CCC[C@H]1C(=O)N[C@@H](CCCNC(=N)N)C(=O)N[C@@H](CC(C)C)C(=O)O ({Orn(α-tetramethylguanidino)}-NNR[Hyp]VYIPRPRPPHPRL-OH) | – | – | – | – | 0.08 (≈ 0.185 µg/mL) | 1
